Assay results taken from publication PMC6911266 (Nature, 2019).
Substitutions are numbered along the chain they refer to. Several values for one entry are separate records, joined by “and”; a condition that tells them apart may be missing. Equal entries are not always repeated.

Legend:
[1] = tested on: P. falciparum 7G8^7G8 parasite line; test: [3H]-drug accumulation assay in cultured parasites; type: cell-based, Plasmodium falciparum; conditions: 60 min, trophozoites
Outline: (§1)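 Sorbitol-synchronized early trophozoites (24–26 h) were magnet-purified and resuspended in bicarbonate-free RPMI 1640 (25 mM HEPES, 10 mM glucose, 0.2 mM hypoxanthine, pH 7.4), counted by hemocytometer. They were mixed with an equal volume of radiolabelled drug (10 nM [3H]-CQ before mixing) for 1 h at 37°C, spun through dibutyl phthalate, then scintillation counted. CAR was internal/external drug, corrected for uninfected erythrocytes, per 10^6 cells at 75 fl; 4–6 assays in duplicate.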

[2] = target: T1, PfCRT 7G8 (Plasmodium falciparum, UniProt W7FI62); test: Scintillation proximity assay; type: binding; conditions: for competition of [3H]-Arg binding (in words): 125 nM [3H]-Arg, 1 μM CQ or PPQ, 0.1 μM amodiaquine, 1 mM Arg, Lys or Leu; for EC50: half-maximal binding constant (EC50), isotopic dilution, SPA, nanodiscs, pH 7.5, isotopic dilution of [3H]-CQ or [3H]-PPQ
T1 sequence (W7FI62 1-424): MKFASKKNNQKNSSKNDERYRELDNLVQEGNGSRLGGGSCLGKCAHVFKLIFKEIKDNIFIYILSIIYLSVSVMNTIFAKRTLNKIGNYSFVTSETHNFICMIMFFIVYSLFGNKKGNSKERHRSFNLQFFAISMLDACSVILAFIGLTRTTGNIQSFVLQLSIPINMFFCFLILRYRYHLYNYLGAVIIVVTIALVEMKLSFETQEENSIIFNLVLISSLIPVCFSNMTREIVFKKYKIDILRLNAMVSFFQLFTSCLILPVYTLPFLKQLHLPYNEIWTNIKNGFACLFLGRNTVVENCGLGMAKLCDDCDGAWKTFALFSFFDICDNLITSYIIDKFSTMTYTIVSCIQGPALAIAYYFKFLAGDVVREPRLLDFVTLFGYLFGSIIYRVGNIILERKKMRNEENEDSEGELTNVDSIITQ

[3] = tested on: P. falciparum Dd2^Dd2 parasite line; test: [3H]-drug accumulation assay in cultured parasites; type: cell-based, Plasmodium falciparum; conditions: 60 min, trophozoites
Outline: as §1

[4] = tested on: P. falciparum 7G8^7G8 parasite line; test: Parasite drug susceptibility assay; type: cell-based, Plasmodium falciparum; conditions: Plasmodium falciparum, 7G8, 72 h
Outline: (§2)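 Asynchronous asexual blood-stage parasites were seeded at 0.3% parasitemia and 1% hematocrit into 2-fold, 10-point test compound dilutions. Incubation was 72 h at 37°C under 5% O2/5% CO2/90% N2. Final parasitemia was read by flow cytometry. IC50 came from nonlinear regression, 4 independent assays in duplicate, with two-tailed Mann-Whitney U tests.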

[5] = Uptake in control liposomes; type: biochemical; conditions: 100 nM [3H]-drug, liposomes without PfCRT
Outline: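 Control liposomes lack PfCRT and are loaded with 100 mM KPi, pH 7.5, and 2 mM β-mercaptoethanol. They are diluted into 100 mM Tris/Mes, pH 5.5, with 100 nM [3H]-CQ (5.45 Ci/mmol) or [3H]-PPQ (15 Ci/mmol) for 1 min. Non-specific filter binding, measured as mock uptake without liposomes, is subtracted. Data come from 2 independent experiments, each with 4 technical replicates.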

[6] = tested on: P. falciparum 7G8^7G8+C350R parasite line; test: Parasite drug susceptibility assay; type: cell-based, Plasmodium falciparum; conditions: Plasmodium falciparum, 7G8, 72 h
Outline: as §2

[7] = target: T2, PfCRT 7G8+C350R (Plasmodium falciparum, UniProt W7FI62, C350R); test: Equilibrium dialysis binding, PfCRT variant in nanodiscs; conditions: for Bmax, binding at pH 5.5 / Bmax, binding at pH 7.5: equilibrium dialysis
T2 sequence (W7FI62 1-424 C350R): T1 sequence (W7FI62 1-424) with C350R

[8] = tested on: P. falciparum parasites with PfCRT haplotypes/mutations; conditions: cited from earlier work; for Associated Phenotype, mutation C350R: haplotype 7G8+C350R, this study; for Associated Phenotype, mutation C350R / Associated Phenotype, mutation C72S / Associated Phenotype, mutation F145I / Associated Phenotype, mutation G353V / Associated Phenotype, mutation H97Y / Associated Phenotype, mutation I218F / Associated Phenotype, mutation M343L / Associated Phenotype, mutation T93S / Associated Phenotype, mutation A220S / Associated Phenotype, mutation I356T/L / Associated Phenotype, mutation N326S/D / Associated Phenotype, mutation M74I / Associated Phenotype, mutation N75E / Associated Phenotype, mutation Q271E / Associated Phenotype, mutation R371I / Associated Phenotype, mutation K76T: field; for Associated Phenotype, mutation C72S: haplotype 7G8; for Associated Phenotype, mutation C101F: haplotype Dd2+C101F, lab; for Associated Phenotype, mutation F145I: haplotype Dd2+F145I; for Associated Phenotype, mutation G353V: haplotype Dd2+G353V; for Associated Phenotype, mutation H97Y: haplotype Dd2+H97Y; for Associated Phenotype, mutation I218F: haplotype Dd2+I218F; for Associated Phenotype, mutation M343L: haplotype Dd2+M343L; for Associated Phenotype, mutation T93S: haplotype Dd2+T93S; for Associated Phenotype, mutation A220S / Associated Phenotype, mutation I356T/L / Associated Phenotype, mutation N326S/D: haplotype Dd2/7G8; for Associated Phenotype, mutation M74I / Associated Phenotype, mutation N75E / Associated Phenotype, mutation Q271E / Associated Phenotype, mutation R371I: haplotype Dd2; for Associated Phenotype, mutation K76T: haplotype Dd2 and 7G8
[9] = tested on: P. falciparum 7G8^7G8+C350R parasite line; test: Piperaquine survival assay; type: cell-based, Plasmodium falciparum; conditions: vs no-drug control
[10] = tested on: P. falciparum ring-stage parasites; test: Piperaquine survival assay, summary in text; type: cell-based, Plasmodium falciparum
[11] = tested on: P. falciparum WT (3D7) parasite line; test: Piperaquine survival assay; type: cell-based, Plasmodium falciparum; conditions: vs no-drug control
[12] = binding at pH 5.5, equilibrium dialysis, pH 5.5
[13] = binding at pH 7.5, equilibrium dialysis, pH 7.5

CCN(CC)CCCC(C)Nc1ccnc2cc(Cl)ccc12 (stereo not shown) [CQ, chloroquine]
[3H]-CQ CAR (cellular accumulation ratio) ([1]; 5 nM [3H]-CQ): 14.5 ± 3.7 | competition of [3H]-Arg binding (in words) [2]: effectively competed | EC50 [2]: ~300 nM and 297 nM | [3H]-CQ CAR (cellular accumulation ratio) ([3]; 5 nM [3H]-CQ): 26.3 ± 2.9 | IC50 [4]: 83 ± 7.5 nM | 1-min uptake in control liposomes [5]: 0.12 ± 0.02 nmol/mg | IC50 [6]: 6.9 ± 0.3 nM | Kd [7, 12]: 130 ± 30 nM | Kd [7, 13]: 300 ± 60 nM | Bmax, binding at pH 5.5 ([7]; pH 5.5): 0.37 ± 0.02 mol CQ/mol PfCRT | Bmax, binding at pH 7.5 ([7]; pH 7.5): 0.42 ± 0.03 mol CQ/mol PfCRT | Associated Phenotype, mutation C350R [8]: S | Associated Phenotype, mutation C72S [8]: R | Associated Phenotype, mutation C101F [8]: S | Associated Phenotype, mutation F145I [8]: S | Associated Phenotype, mutation G353V [8]: S | Associated Phenotype, mutation H97Y [8]: PPQ-R (CQ-R) | Associated Phenotype, mutation I218F [8]: R low | Associated Phenotype, mutation M343L [8]: S | Associated Phenotype, mutation T93S [8]: PPQ-R (CQ-R) | Associated Phenotype, mutation A220S [8]: R | Associated Phenotype, mutation I356T/L [8]: R | Associated Phenotype, mutation N326S/D [8]: R | Associated Phenotype, mutation M74I [8]: R | Associated Phenotype, mutation N75E [8]: R | Associated Phenotype, mutation Q271E [8]: R | Associated Phenotype, mutation R371I [8]: R | Associated Phenotype, mutation K76T [8]: R

Clc1ccc2c(N3CCN(CCCN4CCN(c5ccnc6cc(Cl)ccc56)CC4)CC3)ccnc2c1 [PPQ, piperaquine]
PSA 3.125 nM, percent survival ([9]; 3.125 nM PPQ 48 h): 96.6 ± 2.4% | PSA 6.25 nM, percent survival ([9]; 6.25 nM PPQ 48 h): 90.7 ± 5.1% | PSA 12.5 nM, percent survival ([9]; 12.5 nM PPQ 48 h): 79.8 ± 5.5% | PSA 25 nM, percent survival ([9]; 25 nM PPQ 48 h): 62.1 ± 9.6% | PSA 50 nM, percent survival ([9]; 50 nM PPQ 48 h): 31.8 ± 9.3% | PSA 100 nM, percent survival ([9]; 100 nM PPQ 48 h): 7.7 ± 2.5% | PSA 200 nM, percent survival ([9]; 200 nM PPQ 48 h): 9.5 ± 1.2% | PSA 400 nM, percent survival ([9]; 400 nM PPQ 48 h): 10.5 ± 1.1% | PSA 800 nM, percent survival ([9]; 800 nM PPQ 48 h): 6.6 ± 0.46% | PSA 1600 nM, percent survival ([9]; 1600 nM PPQ 48 h): 5.9 ± 0.9% | [3H]-PPQ CAR (cellular accumulation ratio) ([1]; 20 nM [3H]-PPQ): 1943.9 ± 82.2 | competition of [3H]-Arg binding (in words) [2]: effectively competed | EC50 [2]: ~190 nM and 190 nM | survival in PPQ survival assay ([10]; PPQ-S parasites, concentrations of 200 nM or more): ≤ 1% | survival in PPQ survival assay ([10]; standard assay concentration of 200 nM PPQ, 48 h, edited 7G8+F145I and 7G8+C350R lines (Fig. 3l)): 9–10% | PSA 3.125 nM, percent survival ([11]; 3.125 nM PPQ 48 h): 81.2 ± 19.6% | PSA 6.25 nM, percent survival ([11]; 6.25 nM PPQ 48 h): 12.1 ± 6.8% | PSA 12.5 nM, percent survival ([11]; 12.5 nM PPQ 48 h): 7.2 ± 1.5% | PSA 25 nM, percent survival ([11]; 25 nM PPQ 48 h): 11.0 ± 1.7% | PSA 50 nM, percent survival ([11]; 50 nM PPQ 48 h): 4.9 ± 1.1% | PSA 100 nM, percent survival ([11]; 100 nM PPQ 48 h): 1.3 ± 0.35% | PSA 200 nM, percent survival ([11]; 200 nM PPQ 48 h): 1.2 ± 0.54% | PSA 400 nM, percent survival ([11]; 400 nM PPQ 48 h): 0.61 ± 0.19% | PSA 800 nM, percent survival ([11]; 800 nM PPQ 48 h): 0.62 ± 0.16% | PSA 1600 nM, percent survival ([11]; 1600 nM PPQ 48 h): 0.51 ± 0.17% | [3H]-PPQ CAR (cellular accumulation ratio) ([3]; 20 nM [3H]-PPQ): 1861.3 ± 91.8 | IC50 [4]: 21.4 ± 1 nM | 1-min uptake in control liposomes [5]: 0.09 ± 0.01 nmol/mg | IC50 [6]: 29.5 ± 1.6 nM | Kd [7, 12]: 210 ± 30 nM | Kd [7, 13]: 250 ± 40 nM | Bmax, binding at pH 5.5 ([7]; pH 5.5): 0.39 ± 0.02 mol CQ/mol PfCRT | Bmax, binding at pH 7.5 ([7]; pH 7.5): 0.41 ± 0.02 mol CQ/mol PfCRT | fold increase in Kd compared with 7G8 parental isoform ([7]; pH 5.5): ~ 2 fold | Associated Phenotype, mutation C350R [8]: R low | Associated Phenotype, mutation C72S [8]: S | Associated Phenotype, mutation C101F [8]: R | Associated Phenotype, mutation F145I [8]: R | Associated Phenotype, mutation G353V [8]: R mod. | Associated Phenotype, mutation H97Y [8]: PPQ-R (CQ-R) | Associated Phenotype, mutation I218F [8]: R | Associated Phenotype, mutation M343L [8]: R low | Associated Phenotype, mutation T93S [8]: PPQ-R (CQ-R) | Associated Phenotype, mutation A220S [8]: S | Associated Phenotype, mutation I356T/L [8]: S | Associated Phenotype, mutation N326S/D [8]: S | Associated Phenotype, mutation M74I [8]: S | Associated Phenotype, mutation N75E [8]: S | Associated Phenotype, mutation Q271E [8]: S | Associated Phenotype, mutation R371I [8]: S | Associated Phenotype, mutation K76T [8]: S
